Reference: the RNAGym collection of RNA variant scans (doi:10.1038/nmeth.2970)

B1: GFP aptamer (parent)
chain: GCUUCUGGACUGCGAUGGGAGCACGAAACGUCGUGGCGCAAUUGGGUGGGGAAAGUCCUUAAAAGAGGGCCACCACAGAAGC

Variants of: B1
Test: HiTS-RAP
Details: with EGFP
Procedure, shortened: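 Aptamer templates containing a T7 promoter and ter site were sequenced on an Illumina GAIIx flowcell, transcribed in situ with T7 RNA polymerase and halted with GST-Tus for 30 minutes at 37°C. Clusters were imaged after 30 minutes at room temperature with EGFP-mOrange at 0.04 nM to 625 nM in fivefold steps. Kd was obtained from per-lane weighted Hill fits to decay-corrected, sequencing-normalised, per-sequence mean intensities, geometrically averaged over lanes. Three lanes entered that average, and non-rising sequences were given 125 nM.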

Variant	Kd [nM]
A28U	4.46
C29A	3.32
C29G	4.09
C29U	4.49
C29U C74U	1.86
C29U U31C	2.86
C29U U34C	20.1
G30A	4.37
G30A A75G	41.1
G30A C73U	0.856
G30A C74U	5.86
G30A G33A	27.8
G30A G68A	31.8
G30C	4.2
G30U	3.95
U31A	4.16
U31C	4.31
U31C A40G	4.07
U31C A41G	3.04
U31C A75G	14
U31C A79G	3.52
U31C C58U	1.14
U31C G44A	1.82
U31C G68A	28.1

Variant	Kd [nM]
U31C U42C	19.5
U31C U43C	1.5
U31G	3.99
C32A	3.24
C32G	4.95
C32U	4.26
C32U A79G	5.26
C32U C70U	11.5
C32U C74U	11.9
C32U G68A	60.2
C32U U43C	2.27
G33A	11.6
G33A A79G	11.9
G33A C73U	8.48
G33C	≥ 125
G33U	35.1
U34A	30.6
U34C	24.2
U34C A41G	2.74
U34C A77G	18
U34C C58U	68.2
U34G	6.01
G35A	≥ 125
G35C	≥ 125

Variant	Kd [nM]
G35U	≥ 125
G36A	63.3
G36C	≥ 125
G36U	≥ 125
C37A	5.05
C37G	15.5
C37U	19.1
C37U A77G	2.53
C37U C73U	24
C37U U43C	12.8
G38A	28
G38C	83.5
G38U	14.5
C39G	9.2
C39U	10.3
A40C	≥ 125
A40G	4.95
A40G A77G	4.67
A40G C73U	4.47
A40U	21.7
A41C	10.1
A41G	5.96
A41G A77G	7.24
A41G C74U	5.07

Variant	Kd [nM]
A41G U43C	12.7
A41G U47C	2.42
A41U	4.87
U42A	31.8
U42C	6.72
U42C A77G	13.7
U42C C74U	1.05
U42C U47C	19.6
U42G	7.09
U43A	5.22
U43C	4.76
U43C A77G	5.23
U43G	19.5
G44A	5.26
G44C	34.8
G44U	93.2
G45A	28.2
G45C	178
G45U	22.7
G46A	18.7
G46C	58.8
G46U	29.2
U47A	8.14
U47C	8.1

Variant	Kd [nM]
U47C A79G	62.1
U47C C58U	2.94
U47C C73U	44.3
U47G	5.28
G48A	≥ 125
G48C	≥ 125
G48U	21.3
G49A	21.5
G49C	57.7
G49U	11.1
G50A	68
G50C	67.7
G50U	12.3
G51A	8.55
G51C	≥ 125
G51U	28.8
A52C	43.6
A52G	12.3
A52U	≥ 125
A53G	33.3
A53U	118
A54C	≥ 125
A54G	65.4
A54U	≥ 125

Variant	Kd [nM]
G55A	≥ 125
G55C	50.8
G55U	9.31
U56A	≥ 125
U56C	≥ 125
U56G	3.15
C57A	≥ 125
C57G	≥ 125
C57U	≥ 125
C58G	29.1
C58U	1.21
C58U C70U	4.84
C58U C73U	0.976
C58U C74U	5.94
U59A	10.1
U59C	16.6
U59C A77G	0.842
U59G	6.85
U60A	1.71
U60C	16.6
U60G	5.38
A61C	5.03
A61G	3.47
A61U	4.9

Variant	Kd [nM]
A62C	4
A62G	3.54
A62U	3.36
A63C	≥ 125
A63G	8.55
A63U	≥ 125
A64C	≥ 125
A64G	≥ 125
A64U	≥ 125
G65A	12.4
G65C	35.3
G65U	≥ 125
A66G	11.2
A66G C74U	12.3
A66U	8.88
G67A	14.2
G67C	11.8
G67U	9.04
G68A	27.5
G68C	55.4
G68U	15.9
G69A	≥ 125
G69C	≥ 125
